Compounds with a hit are over-represented: about 2.1% of the library has one in this group of screens.
FN deposit inh = fibronectin deposition inhibition; AH1F fibroblasts, Alexa488-fibronectin deposition fluorescence, overnight; inhibition, % at 12.6 µM; 350,000 compounds, 0.086% hits; AID 743247;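 active = mean inhibition across replicates of 30% or more, regardless of how many single replicates reach that level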;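 also: positive control wells lacked labelled fibronectin entirely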
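material = AH1F fibroblast monolayer depositing Alexa488-labelled fibronectin into matrix | amount = 10000 AH1F cells/well | buffer or medium = DMEM plus 2% serum, read in PBS | incubation = 1 h cell adhesion before compound, then overnight fibronectin incubation | detection = fluorescence at 485 nm excitation, 525 nm emission | evaluation = percent inhibition as loss of matrix-bound fibronectin fluorescence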
ARNT-TACC3 inh = disrupts binding between human ARNT and TACC3; 390,000 compounds, 0.66% hits; inhibition, % at 9.99 µM; AID 623870; AlphaScreen His-ARNT PAS-B/GST-TACC3 binding, luminescence; TACC3 fragment carries E629A point mutation; Q9Y6A5;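 active = mean inhibition of replicates at least 50% and at least half of replicates each reaching 50%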;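 also: 0% = complete ARNT plus TACC3 wells and 100% = ARNT alone without TACC3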
FGF22 binding = shifts melting point of recombinant human FGF22; Q9HCT0; recombinant FGF22 thermal shift, SYPRO orange fluorescence; percent of sucrose octasulfate shift, DMSO zero; activity (Tm shift, normalised), % at 9.99 µM; 340,000 compounds, 1.5% hits;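 active = mean Tm shift, scaled 0 neutral to 100 positive control, at about 1.3% or above, every replicate too, limit read from the data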
PDI inh = inhibitors of human protein disulfide isomerase; 350,000 compounds, 0.052% hits; inhibition, % at 10 µM; PDI insulin aggregation turbidity, A650, 90 min;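 active = mean inhibition across replicates of 30% or more, whatever share of single replicates reach that level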
Target sequence (P07237 whole entry, looked up): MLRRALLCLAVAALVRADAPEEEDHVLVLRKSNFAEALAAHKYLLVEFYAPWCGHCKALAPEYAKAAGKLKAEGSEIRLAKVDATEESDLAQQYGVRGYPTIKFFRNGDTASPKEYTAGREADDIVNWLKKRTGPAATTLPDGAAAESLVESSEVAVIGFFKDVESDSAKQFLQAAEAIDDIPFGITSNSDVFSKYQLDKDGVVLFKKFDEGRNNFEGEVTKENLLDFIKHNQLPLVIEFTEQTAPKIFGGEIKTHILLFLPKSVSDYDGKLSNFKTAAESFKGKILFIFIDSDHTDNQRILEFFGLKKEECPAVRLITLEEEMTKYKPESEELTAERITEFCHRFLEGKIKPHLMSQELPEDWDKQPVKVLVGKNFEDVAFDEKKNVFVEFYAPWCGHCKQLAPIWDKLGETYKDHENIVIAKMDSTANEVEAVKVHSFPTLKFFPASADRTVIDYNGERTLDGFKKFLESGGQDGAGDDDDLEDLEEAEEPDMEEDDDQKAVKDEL
ERp5 block = blocks human ERp5 reductase activity on insulin | 350,000 compounds, 0.05% hits | Q15084 | AID 651711 | inhibition, % at 9.99 µM | ERp5 insulin aggregation, absorbance 650 nm, 90 min;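 active = mean replicate inhibition above about 25%, with every replicate also reaching it, limit read from the data, passing the limit was not always enough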
AF4-AF9 inh = MLL-AF4/AF9 protein interaction inhibition; P42568; AlphaScreen, biotin-AF4 peptide binding to FLAG-AF9; inhibition, % at 10 µM; 350,000 compounds, 0.47% hits; AID 651704;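 active = every replicate reaching a set inhibition limit, whatever the replicate mean, cut at about 25% in these data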;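 also: 0% = plate neutral control median and 100% = total signal loss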
Numbers without * were called inactive; ! = not confirmed by another sample.

`CC(NC(=S)NC(=O)c1ccccc1Br)c1ccccc1` (stereo not given) gave FN deposit inh -3, ARNT-TACC3 inh -3, FGF22 binding 0, PDI inh -6, ERp5 block 0 and AF4-AF9 inh 3.
For Nc1nc2ccc(C(=O)NCCOC(=O)C3CCCCC3)cc2s1 the results were FN deposit inh 15, ARNT-TACC3 inh 66*, FGF22 binding 1, PDI inh -5, ERp5 block 1 and AF4-AF9 inh -1.
`CC(=O)Nc1cccc(NC(=O)Nc2cccc(F)c2)c1` gave FN deposit inh 9, ARNT-TACC3 inh 2, FGF22 binding 45*, PDI inh 0, ERp5 block 2 and AF4-AF9 inh -2.
For CC(C)[C@@H]1C(=O)N[C@H](c2ccc3c(c2)OCO3)CC=CC[C@H](C)Oc2ccccc2C(=O)N1C (mixture of isomers) the results were FN deposit inh 3.
Screening OCC#Cc1ncc(C(F)(F)F)cc1Cl returned FN deposit inh 5, ARNT-TACC3 inh -12, FGF22 binding 43*, PDI inh 3, ERp5 block -3 and AF4-AF9 inh -1.
Screening C[C@@H]1CN([C@H](C)CO)C(=O)c2cc(N(C)C)ccc2O[C@H]1CN(C)Cc1ccc(-c2ccccc2)cc1 returned FGF22 binding 0, ERp5 block 9 and AF4-AF9 inh 50*.
Screening Nc1nc2ccc(Cl)cc2[nH]1 returned FN deposit inh 0, ARNT-TACC3 inh -6, FGF22 binding 43*, PDI inh -2, ERp5 block 8 and AF4-AF9 inh -1.
`CN(CC(=O)Nc1ccc(F)cc1)CC(=O)NC1CCCCC1` gave FN deposit inh -14, ARNT-TACC3 inh 3, FGF22 binding 0, PDI inh 11, ERp5 block 25* and AF4-AF9 inh 0.
For Cc1cc(N/N=C/c2ccccc2)nc(NCc2ccccc2)n1 the results were ARNT-TACC3 inh 10, FGF22 binding -1, PDI inh -4, ERp5 block 3 and AF4-AF9 inh 5.
`Oc1c(Cl)cc(CN2CCCCC2)c2cccnc12` gave ARNT-TACC3 inh 77* and PDI inh 4.
For O=C1C2C3CC(C(Br)C3Br)C2C(=O)N1c1nccs1 (stereo not given) the results were FN deposit inh 5, FGF22 binding 0, PDI inh 7, ERp5 block 3 and AF4-AF9 inh -3.
Screening O=C(COc1nsnc1N1CCOCC1)N/N=C/c1ccccc1O returned FN deposit inh 0, ARNT-TACC3 inh 59*, FGF22 binding 0, PDI inh 3, ERp5 block 4 and AF4-AF9 inh 5.
Screening Cc1ccc(S(=O)(=O)N2C[C@H](O)COC[C@H]3O[C@@H](CC(=O)N[C@@H]4CCN(Cc5ccccc5)C4)CC[C@@H]32)cc1 returned FN deposit inh -5, ARNT-TACC3 inh 3, FGF22 binding 0, ERp5 block 6 and AF4-AF9 inh -1.
O=C(c1cccnc1)N1C[C@@H]2[C@H](c3ccccc31)[C@H](CO)N2C(=O)C1CCOCC1 was read as ARNT-TACC3 inh 2, FGF22 binding 1, ERp5 block 3 and AF4-AF9 inh -1.
For O=C(O)C1=CCC(c2ccc(Cl)c(Cl)c2)N(S(=O)(=O)c2ccc(F)cc2)C1c1cccc(F)c1 (stereo not given) the results were FN deposit inh -3, FGF22 binding 43*, ERp5 block -1 and AF4-AF9 inh -3.
Screening C[C@@H]1CN([C@@H](C)CO)C(=O)c2cc(Br)cnc2O[C@@H]1CN(C)CC1CCCC1 returned ARNT-TACC3 inh -8, FGF22 binding 0, ERp5 block 3 and AF4-AF9 inh -2.
`O=C(c1cccnc1)N1CC(=O)N2[C@H](C1)[C@H](c1ccc(-c3cccnc3)cc1)[C@@H]2CO` gave ERp5 block -5 and AF4-AF9 inh 32*.
For C[C@@H]1CCCCO[C@H](CN(C)S(C)(=O)=O)[C@H](C)CN([C@@H](C)CO)C(=O)c2cc(NS(=O)(=O)c3ccc(Cl)cc3)ccc2O1 the results were FN deposit inh -7, ARNT-TACC3 inh -1, FGF22 binding 0, ERp5 block -4 and AF4-AF9 inh -3.
Screening COc1ccc2c3c(n(C)c2c1)[C@H](CO)N(C(=O)Cc1ccccn1)CC31CN(CC2CCCCC2)C1 returned FN deposit inh -8, ERp5 block -4 and AF4-AF9 inh 26*.
For CCOC(=O)C1=C(CS(=O)(=O)c2ccccc2)NC(=O)NC1c1cccc(OC)c1 (stereo not given) the results were FN deposit inh -14, FGF22 binding 44*, PDI inh -4, ERp5 block 0 and AF4-AF9 inh -2.
`CC1CC(C)(C)NC(=S)O1` (stereo not given) gave FN deposit inh 1, ARNT-TACC3 inh -6, FGF22 binding 43*!, PDI inh 8, ERp5 block 3 and AF4-AF9 inh 0.
COc1ccc(CN(C)C[C@H]2OCCCC[C@H](C)Oc3ccc(NC(=O)c4ccncc4)cc3C(=O)N([C@H](C)CO)C[C@@H]2C)cc1 was read as FN deposit inh -1, ARNT-TACC3 inh 35, FGF22 binding 0, ERp5 block -4 and AF4-AF9 inh 1.
For CCC(C)C(NC(N)=O)C(=O)Nc1ccc(C(=O)OC)cc1 (stereo not given) the results were FN deposit inh 0, ARNT-TACC3 inh -3, FGF22 binding 43*, PDI inh -2, ERp5 block 2 and AF4-AF9 inh -9.
For Cc1ccc(/C=N/Nc2nncc(-c3ccccc3)n2)o1 the results were FN deposit inh 5, ARNT-TACC3 inh -3, FGF22 binding 0, PDI inh 8, ERp5 block 1 and AF4-AF9 inh -10.
COc1ccc(S(=O)(=O)Nc2ccc3c(c2)CC(=O)N([C@@H](C)CO)C[C@H](C)[C@H](CN(C)Cc2ccc(C(=O)O)cc2)O3)cc1 was read as FN deposit inh 3, ARNT-TACC3 inh -6, FGF22 binding 0, ERp5 block 18 and AF4-AF9 inh -7.
Screening COC(=O)[C@]1(Cc2ccccc2)N[C@H](CN(C)C(=O)COc2ccccc2)[C@@H]2C(=O)N(C)C(=O)[C@@H]21 returned FN deposit inh -7, ARNT-TACC3 inh 2, FGF22 binding 43*, PDI inh -3, ERp5 block 1 and AF4-AF9 inh -11.
Screening CC(C)c1ccc(/C=N/Nc2ccc(C(=O)O)cc2)cc1 returned FN deposit inh 2, ARNT-TACC3 inh 0, FGF22 binding 44*, PDI inh -1, ERp5 block -3 and AF4-AF9 inh -6.
Clc1ccccc1-c1nnc(CNC2CC2)o1 was read as FN deposit inh -7, ARNT-TACC3 inh 0, FGF22 binding 44*, PDI inh 1, ERp5 block -2 and AF4-AF9 inh -1.
